Measured values taken from ChEMBL document CHEMBL1125138, “1,3-Dialkyl-3-acyltriazenes, a novel class of antineoplastic alkylating agents” (J Med Chem, 1990).

What was measured:
A498 = experiment: Evaluated for the inhibitory concentration required to cause growth inhibition of A498Rem- renal cell line using the MTT Cytotoxicity Assay; assay type: functional, cell-based; conditions: Homo sapiens
Outline: (§1)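 MTT microculture tetrazolium growth assay on human cell lines and normal fibroblasts. Cells seeded at 1000 cells/well, with compound added 24 h after plating. Cultures then incubated a further 6 days at 37 °C before MTT read-out of growth versus untreated cells.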

A-427 = experiment: Evaluated for the inhibitory concentration required to cause growth inhibition of A427Mer- cell line of lung using the MTT Cytotoxicity Assay; assay type: functional, cell-based; conditions: Homo sapiens; outline: as §1
A704 = experiment: Evaluated for the inhibitory concentration required to cause growth inhibition of A704Rem- renal cell line using the MTT Cytotoxicity Assay; assay type: functional, cell-based; conditions: Homo sapiens; outline: as §1
A673 = experiment: Evaluated for the inhibitory concentration required to cause growth inhibition of A673Mer+ sarcoma cell line using the MTT Cytotoxicity Assay; assay type: functional, cell-based; conditions: Homo sapiens; outline: as §1
A 172 = experiment: Evaluated for the inhibitory concentration required to cause growth inhibition of A172Mer- cell line of central nervous system (CNS) using the MTT Cytotoxicity Assay; assay type: functional, cell-based; conditions: Homo sapiens; outline: as §1
CCD 19Lu = experiment: Evaluated for the inhibitory concentration required to cause growth inhibition of CCD-19Lu fibroblasts cell line using the MTT Cytotoxicity Assay; assay type: functional, cell-based; conditions: Homo sapiens; outline: as §1
DOD-1 = experiment: Evaluated for the inhibitory concentration required to cause growth inhibition of DOD-1 breast cell line using the MTT Cytotoxicity Assay; assay type: functional, cell-based; conditions: Homo sapiens; outline: as §1
NCI-H460 = experiment: Evaluated for the inhibitory concentration required to cause growth inhibition of H460 cell line of lung using the Microculture Tetrazolium (MTT) Cytotoxicity Assay; assay type: functional, cell-based; conditions: Homo sapiens; outline: as §1
NCI-H358 = experiment: Evaluated for the inhibitory concentration required to cause growth inhibition of H358M cell line of lung using the Microculture Tetrazolium (MTT) Cytotoxicity Assay; assay type: functional, cell-based; conditions: Homo sapiens; outline: as §1
NCI-H125 = experiment: Evaluated for the inhibitory concentration required to cause growth inhibition of H125 cell line of lung using the Microculture Tetrazolium (MTT) Cytotoxicity Assay; assay type: functional, cell-based; conditions: Homo sapiens; outline: as §1
NCI-H322M = experiment: Evaluated for the inhibitory concentration required to cause growth inhibition of H322M cell line of lung using the Microculture Tetrazolium (MTT) Cytotoxicity Assay; assay type: functional, cell-based; conditions: Homo sapiens; outline: as §1
NCI-H23 = experiment: Evaluated for the inhibitory concentration required to cause growth inhibition of H23 cell line of lung using the Microculture Tetrazolium (MTT) Cytotoxicity Assay; assay type: functional, cell-based; conditions: Homo sapiens; outline: as §1
LOX IMVI = experiment: Evaluated for the inhibitory concentration required to cause growth inhibition of LOX melanoma cell line using the MTT Cytotoxicity Assay; assay type: functional, cell-based; conditions: Homo sapiens; outline: as §1
MCF7 = experiment: Evaluated for the inhibitory concentration required to cause growth inhibition of MCF-7 breast cell line using the MTT Cytotoxicity Assay; assay type: functional, cell-based; conditions: Homo sapiens; outline: as §1
[1] = system: MAR BEL fibroblasts cell line; experiment: Evaluated for the inhibitory concentration required to cause growth inhibition of MAR BEL fibroblasts cell line using the MTT Cytotoxicity Assay; assay type: functional, cell-based; conditions: Homo sapiens; outline: as §1
NCI/ADR-RES = experiment: Evaluated for the inhibitory concentration required to cause growth inhibition of MCF-7ADR breast cell line using the MTT Cytotoxicity Assay; assay type: functional, cell-based; conditions: Homo sapiens; outline: as §1
Malme-3M = experiment: Evaluated for the inhibitory concentration required to cause growth inhibition of MALME-3M melanoma cell line using the MTT Cytotoxicity Assay; assay type: functional, cell-based; conditions: Homo sapiens; outline: as §1
OVCAR-4 = experiment: Evaluated for the inhibitory concentration required to cause growth inhibition of OVCAR-4 ovarian cell line using the MTT Cytotoxicity Assay; assay type: functional, cell-based; conditions: Homo sapiens; outline: as §1
OVCAR-3 = experiment: Evaluated for the inhibitory concentration required to cause growth inhibition of OVCAR-3 ovarian cell line using the MTT Cytotoxicity Assay; assay type: functional, cell-based; conditions: Homo sapiens; outline: as §1
P388 [2] = experiment: Evaluated in vivo for antineoplastic activity against P388 murine leukemia tumor […] after administering intra peritoneal injection at a dose of 13.12 mg/kg; assay type: functional, Mus musculus
Outline: (§2)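 P388 leukemia-bearing mice, run through the NCI Developmental Therapeutics Program. Compound given ip once daily on 5 consecutive days. Activity read out as % T/C.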

P388 [3] = experiment: Evaluated in vivo for antineoplastic activity against P388 murine leukemia tumor […] after administering intra peritoneal injection at a dose of 26.25 mg/kg; assay type: functional, Mus musculus; outline: as §2
P388 [4] = experiment: Evaluated in vivo for antineoplastic activity against P388 murine leukemia tumor […] after administering intra peritoneal injection at a dose of 52.5 mg/kg; assay type: functional, Mus musculus; outline: as §2
HOS-TE85 = experiment: Evaluated for the inhibitory concentration required to cause growth inhibition of TE85Mer+ sarcoma cell line using the MTT Cytotoxicity Assay; assay type: functional, cell-based; conditions: Homo sapiens; outline: as §1
TE-671 = experiment: Evaluated for the inhibitory concentration required to cause growth inhibition of TE-671 cell line of central nervous system (CNS)using the MTT Cytotoxicity Assay; assay type: functional, cell-based; conditions: Homo sapiens; outline: as §1
WiDr = experiment: Evaluated for the inhibitory concentration required to cause growth inhibition of WiDR colon cell line using the MTT Cytotoxicity Assay; assay type: functional, cell-based; conditions: Homo sapiens
Outline: (§3)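 MTT cell-growth assay in human cell lines: cells harvested and seeded at 1000 cells/well in 96-well plates. Compound added after 24 h, then cultures incubated a further 6 days at 37 °C. Growth measured with and without agent.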

U-251 = experiment: Evaluated for the inhibitory concentration required to cause growth inhibition of U251 cell line of central nervous system (CNS) using the MTT Cytotoxicity Assay; assay type: functional, cell-based; conditions: Homo sapiens; outline: as §3
RPMI-7951 = experiment: Evaluated for the inhibitory concentration required to cause growth inhibition of RPMI7951 melanoma cell line using the MTT Cytotoxicity Assay; assay type: functional, cell-based; conditions: Homo sapiens; outline: as §1
SK-MEL-5 = experiment: Evaluated for the inhibitory concentration required to cause growth inhibition of SK-MEL-5 melanoma cell line using the MTT Cytotoxicity Assay; assay type: functional, cell-based; conditions: Homo sapiens; outline: as §1
A549 = experiment: Evaluated for the inhibitory concentration required to cause growth inhibition of A549Rem- cell line of lung using the MTT Cytotoxicity Assay; assay type: functional, cell-based; conditions: Homo sapiens; outline: as §1
NCI-H522 (Homo sapiens) = experiment: Evaluated for the inhibitory concentration required to cause growth inhibition of H522 cell line of lung using the Microculture Tetrazolium (MTT) Cytotoxicity Assay

Row | Structure (SMILES) | IC50 (A498) | IC50 (A-427) | IC50 (A704) | IC50 (A 172) | IC50 (CCD 19Lu) | IC50 (DOD-1) | IC50 (NCI-H460) | IC50 (NCI-H358) | IC50 (NCI-H125) | IC50 (NCI-H322M) | IC50 (NCI-H23) | IC50 (LOX IMVI) | IC50 (MCF7) | IC50 (NCI/ADR-RES) | IC50 (Malme-3M) | IC50 (OVCAR-4) | IC50 (OVCAR-3) | IC50 (TE-671) | IC50 (U-251) | IC50 (SK-MEL-5) | further results
1 | CC(=O)N(C)/N=N\CCCl | 18 µM | 12 µM | 26 µM | 20 µM | 60 µM | 26 µM | 60 µM | 60 µM | 42 µM | 32 µM | 20 µM | 8 µM | 15 µM | 24 µM | 25 µM | 18 µM | 25 µM | 50 µM | 18 µM | 15 µM | IC50 (A673): 35 µM; IC50 [1]: 44 µM; T/C (P388 [2]): 157%; T/C (P388 [3]): 217%; T/C (P388 [4]): 257%; IC50 (HOS-TE85): 18 µM; IC50 (WiDr): 15 µM; IC50 (RPMI-7951): 17 µM; IC50 (A549): 26 µM; IC50 (NCI-H522 (Homo sapiens)): 18 µM
2 | O=NN(CCCl)C(=O)NCCCl [CARMUSTINE] | 110 µM | 8 µM | 125 µM | 18 µM | 300 µM | 37 µM | 80 µM | 98 µM | 9 µM | 60 µM | 5 µM | 7 µM | 4.5 µM | 20 µM | 20 µM | 18 µM | 15 µM | 25 µM | 15 µM | 27 µM | IC50 (A549): 90 µM; IC50 (NCI-H522 (Homo sapiens)): 20 µM
